High-throughput results deposited in PubChem by Broad Institute.
Shown are actives, neighbours in structure and some others; about 3.6% of the full set was active somewhere.
HSF1 activator: increases HSF-1 driven luciferase reporter signal | 1.7% of 300,000 active | activation, % at 9 µM | NIH3T3-HGL HSF-1 luciferase reporter, MG132, 8 h; 100% = twice DMSO control signal;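 active = mean replicate activation of at least 50% with a set share of replicates each reaching 50%; inconclusive = only one of those two conditions met; inactive = mean below 50% and too few replicates reaching it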;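 note: 0% = median of the neutral control wells and 100% = twice that signal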
MITF act: MITF TRPM1 promoter activation in melanoma cells; SK-MEL-5 TRPM1-promoter luciferase, 24 h; % of positive control, neutral wells = 0; activation, % at 12.5 µM; 0.75% of 300,000 active; AID 588334;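 active = mean activation of at least 80% with every replicate also reaching 80%; inconclusive = mean reaches 80% but some replicate falls short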;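 note: 0% = neutral control wells and 100% = parthenolide positive control wells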
SR-BI HDL uptake: blocks mouse SR-BI lipid uptake from DiI-HDL; ldlA[mSR-BI] CHO cells, DiI-HDL uptake fluorescence, 3 h; 0.96% of 320,000 active; inhibition, % at 12.5 µM; AID 488896; Q61009;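 active = mean replicate inhibition of at least 70% and a set share of replicates each scoring 70 or more; inconclusive = meets just one of the two criteria; inactive = fails both criteria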;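 note: 0% = median of neutral control wells and 100% = median of positive control wells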
Target sequence (Q61009 whole entry, looked up): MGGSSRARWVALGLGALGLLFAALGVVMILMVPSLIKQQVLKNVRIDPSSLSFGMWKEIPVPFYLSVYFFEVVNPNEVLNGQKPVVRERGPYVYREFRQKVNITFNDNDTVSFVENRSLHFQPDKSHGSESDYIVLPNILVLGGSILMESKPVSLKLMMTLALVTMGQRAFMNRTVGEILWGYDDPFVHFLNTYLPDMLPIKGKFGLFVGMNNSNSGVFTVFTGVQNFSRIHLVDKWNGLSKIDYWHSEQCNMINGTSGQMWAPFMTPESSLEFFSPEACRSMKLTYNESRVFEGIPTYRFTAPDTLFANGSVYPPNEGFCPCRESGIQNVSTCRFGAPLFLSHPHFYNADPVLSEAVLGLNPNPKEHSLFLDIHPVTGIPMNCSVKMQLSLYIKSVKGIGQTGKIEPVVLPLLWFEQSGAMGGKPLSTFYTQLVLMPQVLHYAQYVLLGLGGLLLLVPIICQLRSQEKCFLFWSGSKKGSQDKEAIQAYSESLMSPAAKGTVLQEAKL
Wnt bcat act: activates Wnt/beta-catenin signaling in a reporter cell assay; activator, plate reader; activation, % at 9.35 µM; 1.2% of 300,000 active; AID 743398; in the data active = activation above about 30%, passing the limit was not always enough; inconclusive = no clear call, values can overlap the other calls;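 note: 0% = neutral control wells and 100% = positive control wells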
SR-BI DiI-HDL act: activators of SR-BI mediated HDL lipid uptake | 0.096% of 320,000 active | activation, % at 12.5 µM | CHO ldlA[mSR-BI] cells, DiI-HDL uptake fluorescence, 3 h; 100 = double the neutral-control signal | AID 504775;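 active = mean replicate activation of at least 60% and every replicate at or above 60%; inconclusive = mean or all-replicate condition met, but not both; inactive = mean below 60% and not all replicates reaching 60%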;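 note: 0% = median plate neutral-control signal and 100% = twice that signal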
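Material: SR-BI-overexpressing, LDLR-lacking CHO cells | Dosing: Single compound concentration, delivered by pin transfer | Probe or stimulus: Labelled HDL, 10 µg/mL | Signal: Bottom-read cell fluorescence after medium removal, ex 550/em 595 nm | Schedule: 3 h, 37 °C | Evaluation: HDL uptake via cellular fluorescence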
Starred values were filed as active, the others as inactive.

Results for CCCCOc1ccc(C(=O)Nc2cc(C)c(OCC(=O)N3CCOCC3)c(C)c2)cc1 ?
HSF1 activator: 4; MITF act: 10; SR-BI HDL uptake: 54; Wnt bcat act: 8; SR-BI DiI-HDL act: -54

How did Cc1ccc(Nc2ncnc3ccccc23)cc1 do in these assays?
HSF1 activator: 30; MITF act: inconclusive; SR-BI HDL uptake: -1; SR-BI DiI-HDL act: 1

Results for CCCCCCCOC(=O)C[N+](C)(C)CCOC1CC2CCC1(C)C2(C)C (stereo not given) ?
HSF1 activator: -6; MITF act: -94; SR-BI HDL uptake: -69; Wnt bcat act: -7; SR-BI DiI-HDL act: 69*

How did O=C(NNc1ncnc2ccccc12)c1cccc(Cl)c1 do in these assays?
HSF1 activator: 60*; MITF act: 54; Wnt bcat act: inconclusive

How did O=C(O)c1csc(N/N=C/c2ccc(Br)cc2)n1 do in these assays?
HSF1 activator: 81*; MITF act: -25; SR-BI HDL uptake: -14; Wnt bcat act: -1; SR-BI DiI-HDL act: 14

How did O[C@@H]1CN(Cc2cccs2)[C@@H](c2ccccc2)C[C@H]1n1cc(-c2ccc(F)cc2)nn1 do in these assays?
Wnt bcat act: -3

What do the screens show for `CCOC(=O)/C=C/C(=O)OCC(=O)Nc1ccc(OC)c(Cl)c1`?
HSF1 activator: 48; MITF act: 5; SR-BI HDL uptake: 1; Wnt bcat act: 4; SR-BI DiI-HDL act: -1

What do the screens show for `CCN=C1S/C(=C\c2ccc(Sc3ccc(Cl)cc3)o2)C(=O)N1CC`?
HSF1 activator: 2; MITF act: 2; SR-BI HDL uptake: 31; SR-BI DiI-HDL act: -31

Results for COc1cccc(N=CNc2cccc(OC)c2)c1 ?
MITF act: 31; SR-BI HDL uptake: -15; Wnt bcat act: 21; SR-BI DiI-HDL act: 15

What do the screens show for `CCOC1=C2[C@H](c3ccccc3)N(S(=O)(=O)c3ccc(C)cc3)[C@H](C(C)C)[C@H]2C(C#N)(C#N)C(C#N)(C#N)C1`?
Wnt bcat act: -2

How did CCCCCCCCN1C(=O)[C@@H](CC(=O)N2CCN(C(=O)C3CC3)CC2)C[C@@]2(C(=O)OC)C1=C[C@H](C(C)(C)C)O[C@@H]2C do in these assays?
Wnt bcat act: -9

Results for O=C(Nc1ccc2c(c1)OCCO2)c1cccc(C(=O)Nc2ccc3c(c2)OCCO3)c1 ?
HSF1 activator: 40; MITF act: 41; SR-BI HDL uptake: 14; Wnt bcat act: 19; SR-BI DiI-HDL act: -14

Results for CC1(C(=O)NS(=O)(=O)c2ccccc2)CCN1C(=O)Cc1cccs1 (stereo not given) ?
Wnt bcat act: 5

How did COc1ccc(NC(=O)c2cc3ccccc3cc2OC)cc1 do in these assays?
HSF1 activator: 36; MITF act: 63; SR-BI HDL uptake: 50; Wnt bcat act: 23; SR-BI DiI-HDL act: -50

How did CCCC(=O)OCC1CN(Cc2ccco2)S(=O)(=O)c2c(F)cccc2O1 (stereo not given) do in these assays?
MITF act: 4; SR-BI HDL uptake: -12; Wnt bcat act: -1; SR-BI DiI-HDL act: 12

Results for O=[N+]([O-])c1ccc(CSc2nc3ccccc3[nH]2)cc1 ?
HSF1 activator: 121*; MITF act: inconclusive; SR-BI HDL uptake: -3; Wnt bcat act: 21; SR-BI DiI-HDL act: 3

What do the screens show for `O=C1c2sc3nc4ccccc4n3c2C(=O)N1c1ccccc1Cl`?
HSF1 activator: 11; MITF act: 4; SR-BI HDL uptake: -2; Wnt bcat act: 3; SR-BI DiI-HDL act: 2

Results for CCCC12CN3CC(C)(CN(C1)C3c1ccc(OC(C)C)cc1)C2=O (stereo not given) ?
HSF1 activator: 35; SR-BI HDL uptake: -12; SR-BI DiI-HDL act: 12

How did COc1ccc(/C(O)=C2/C(=O)C(=O)N(c3ccccn3)C2c2ccc(F)cc2)cc1 (stereo not given) do in these assays?
HSF1 activator: 20; MITF act: 84*; SR-BI HDL uptake: 6; Wnt bcat act: 1; SR-BI DiI-HDL act: -6

Results for Cn1cc([N+](=O)[O-])c(C(=O)Nc2ccc(-c3nc4ccccc4[nH]3)cc2)n1 ?
HSF1 activator: 408*; MITF act: -27; SR-BI HDL uptake: 32; Wnt bcat act: 24; SR-BI DiI-HDL act: -32

How did O=C(N/N=C/c1ccccc1F)c1csc2c1CCCC2 do in these assays?
HSF1 activator: 65*; MITF act: 76; SR-BI HDL uptake: 33; SR-BI DiI-HDL act: -33

What do the screens show for `Cc1ccccc1N1CCN(S(=O)(=O)Cc2ccccc2)CC1`?
HSF1 activator: 52*; MITF act: 3; SR-BI HDL uptake: -6; SR-BI DiI-HDL act: 6

Results for COc1ccccc1NC(=O)CSc1nc2n[nH]c(C)c2c(=N)n1-c1ccccc1Cl ?
HSF1 activator: 60*; MITF act: 0; SR-BI HDL uptake: -13; SR-BI DiI-HDL act: 13

Results for Cc1c(C)n(C)c2ccc(C(=O)NCCCN3CCCC3)cc12 ?
HSF1 activator: -11; MITF act: -5; SR-BI HDL uptake: 43; Wnt bcat act: -1

Results for O=S1(=O)CC(N2CC=CC2)CN1Cc1cn(Cc2cccc(C(F)(F)F)c2)nn1 (stereo not given) ?
Wnt bcat act: -3

What do the screens show for `Cc1ccc(/C=N/NC(=O)c2cccs2)cc1[N+](=O)[O-]`?
HSF1 activator: 37; MITF act: 117*; SR-BI HDL uptake: 25; Wnt bcat act: 40*; SR-BI DiI-HDL act: -25

What do the screens show for `COc1cccc2ccc(CC(O)(c3ccccc3)c3ccccc3)nc12`?
Wnt bcat act: -1

How did COc1ccccc1Oc1cc(C#N)c(C#N)cc1-n1nnc2ccccc21 do in these assays?
HSF1 activator: 79*; MITF act: -22; SR-BI HDL uptake: 16; Wnt bcat act: -1; SR-BI DiI-HDL act: -16

How did CCOC(=O)c1c(NC(=S)NCc2ccccc2)sc2c1CCN(C(=O)OCC)C2 do in these assays?
HSF1 activator: 72*; SR-BI HDL uptake: 43; Wnt bcat act: 1; SR-BI DiI-HDL act: -43

How did COC(=O)Cc1ccc2sc(-c3ccccc3)nc2c1 do in these assays?
HSF1 activator: 61*; MITF act: 21

What do the screens show for `CN1C(=O)[C@@]2(C3=C(CCCC3=O)OC3=C2C(=O)CC(C)(C)C3)c2ccccc21`?
Wnt bcat act: -1

Results for Cc1cc(/C=C(\C#N)C(=O)NCc2ccccc2)c(C)[nH]1 ?
Wnt bcat act: 0

What do the screens show for `COc1ccc(C(=O)CC(=O)C(=O)NCCc2cccc(C)c2)cc1`?
HSF1 activator: 70*; MITF act: -7; SR-BI HDL uptake: 7; SR-BI DiI-HDL act: -7

How did COc1ccc(/C=N/NC(=O)c2cccnc2)c(C(=O)O)c1OC do in these assays?
HSF1 activator: 73*; MITF act: -5; Wnt bcat act: -9

How did O=C1CCCN1CCCN=c1c([N+](=O)[O-])nn(-c2ccc(Cl)cc2)n1O do in these assays?
HSF1 activator: 62*; MITF act: -14; SR-BI HDL uptake: -7; Wnt bcat act: 1; SR-BI DiI-HDL act: 7

Results for COc1ccc2c(C)cc(SCC(=O)Nc3ncc(Cl)cc3Cl)nc2c1 ?
HSF1 activator: -27; MITF act: -7; SR-BI HDL uptake: 19; Wnt bcat act: -2; SR-BI DiI-HDL act: -19
